The whole screen tested about 2,000 compounds, of which about 10 (0.5%) were called active.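 How the source made its calls: active means inhibition above 30%; inactive means the rest.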 Many of the other results were omitted from the sample, so actives are more common in it than they were. Residues, ends and D or L forms follow the SMILES beside them. *: point of attachment. Boc = CC(C)(C)OC(=O)*
Biological target: Protein-arginine deiminase type-4 (Homo sapiens) (UniProt Q9UM07)
Experiment: blockers of protein arginine deiminase 4 – biochemical, fluorescence polarization, primary screen (AID 463073);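 further: 0% = PAD4 with DMSO and 100% = wells lacking PAD4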
Conditions: recombinant PAD4, RFA probe fluorescence polarization; at 5 µM; active compounds read high
In short: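 System: recombinant PAD4. Amount: PAD4 at 2 µM in dispensed buffer, before additions. Doses: single 5 µM final compound concentration. Timing: 30 min 25 °C preincubation, 5 h 37 °C labeling. Benchmarks: wells lacking PAD4 as full-inhibition control. Repeats: single well per compound. Measured by: FP, ex 525 nm, em 598 nm.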

Chain of Protein-arginine deiminase type-4 (Homo sapiens) (Q9UM07 whole entry, looked up): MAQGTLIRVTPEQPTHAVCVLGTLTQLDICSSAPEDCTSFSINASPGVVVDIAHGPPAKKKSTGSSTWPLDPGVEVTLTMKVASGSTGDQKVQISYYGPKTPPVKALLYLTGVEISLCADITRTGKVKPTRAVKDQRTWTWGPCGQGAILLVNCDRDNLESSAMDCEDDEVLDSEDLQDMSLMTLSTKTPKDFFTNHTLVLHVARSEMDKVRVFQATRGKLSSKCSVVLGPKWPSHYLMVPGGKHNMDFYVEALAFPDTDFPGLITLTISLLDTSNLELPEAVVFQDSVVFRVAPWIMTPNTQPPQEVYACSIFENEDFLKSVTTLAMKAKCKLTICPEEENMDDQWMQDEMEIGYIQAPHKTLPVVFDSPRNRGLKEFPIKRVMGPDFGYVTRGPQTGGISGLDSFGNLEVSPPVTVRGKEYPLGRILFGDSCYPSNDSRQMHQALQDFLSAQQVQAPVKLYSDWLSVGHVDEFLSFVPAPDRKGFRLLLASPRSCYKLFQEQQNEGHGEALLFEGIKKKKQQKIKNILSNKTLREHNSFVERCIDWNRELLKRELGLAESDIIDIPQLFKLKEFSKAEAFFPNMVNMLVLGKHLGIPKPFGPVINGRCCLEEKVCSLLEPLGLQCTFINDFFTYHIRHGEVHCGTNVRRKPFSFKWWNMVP

inhibition, inactive:
Cc1cccc(Oc2coc3cc(OC(=O)c4cncc(Br)c4)ccc3c2=O)c1 26.8%, O=C(CN1C(=O)c2ccccc2S1(=O)=O)Nc1ccccc1 -2.01%, CC(C)NS(=O)(=O)c1ccc(OCC(=O)Nc2cccc(F)c2)cc1 2.86%, CC12CCC(C(=O)Nc3ccccc3Br)(C/C1=N\O)C2(C)C (centres undefined) 2.8%, CC(=O)N1CC23C=CC(CC2CC12CCCCCC2)O3 (centres undefined) 0.84%, CC(C)OC(=O)C1C2C=CC3(CN(CC4CCCO4)C(=O)C13)O2 (centres undefined) 3.74%, COc1ccc(C(CC(=O)N2CCOCC2)C(C)C)cc1 (centres undefined) 4.61%, Cc1cc(OC(=O)CNC(=O)OC(C)(C)C)c2c(C)cc(=O)oc2c1 22.1%, C=CCNC(=S)N1CCc2c([nH]c3ccccc23)C1C (centres undefined) -0.07%, COc1ccc(C(=O)NC(=O)NC2(C(Cl)(Cl)Cl)OCCO2)cc1 3.68%, COc1ccc(NC(=S)N2CCN(CCN3C(=O)c4cccc5cccc(c45)C3=O)CC2)cc1 2.54%, CC(=O)C1=C(O)C(=O)OC1c1ccc(C)cc1 (centres undefined) 3.6%, Cn1cc(CN2CCC(C(=O)N3CCCCC3)CC2)c(-c2ccccc2F)n1 4.74%, CSCCC(NC(=O)OC(C)(C)C)C(=O)Oc1ccc2c(=O)c(-c3ccc4c(c3)OCCO4)coc2c1 (centres undefined) 14.1%, COc1ccc(C(=O)/C=C/c2cc(C(=O)O)cc3c2OCOC3)c(O)c1 3%, Cc1ccc(S(=O)(=O)NC(C(=O)Oc2ccc3c(C(F)(F)F)cc(=O)oc3c2)c2ccccc2)cc1 (centres undefined) 6.06%, C=C(C)Cn1c(NCCOC)nc2c1c(=O)[nH]c(=O)n2C 1.67%, Cc1ccccc1NC(=O)C1c2ccccc2Oc2ccccc21 -0.73%, Nc1nnc(CSCc2ccc(Cl)cc2Cl)s1 3.81%, CC(C)(C)C(=O)Nc1cccc(OC(F)(F)C(F)Cl)c1 (centres undefined) 3.96%, CC(=O)[C@@]1(O)CC[C@H]2[C@@H]3CCC4=CC(=O)CC[C@]4(C)[C@H]3[C@@H](O)C[C@@]21C -0.33%, Cc1ccc(CSCC(=O)N2CCCC2)cc1 0.78%, c1ccc(-c2ccccn2)nc1 0.78%, CCN1CCn2c3c(c4cc(Cl)ccc42)CCCC31 (centres undefined) 0.84%, CCc1ccc2oc(=O)cc(CN3CCC(C)CC3)c2c1 -1.47%, NS(=O)(=O)c1cc2c(cc1Cl)NC(CSCc1ccccc1)=NS2(=O)=O 0.58%, COc1ccc2c(c1)C(=O)CC(c1ccccc1F)O2 (centres undefined) -3.92%, CCSC(=O)CCCCCCCCCCCO 3.34%, CCCCNC(=O)NS(=O)(=O)c1ccc(C)cc1 5.34%, CC(=O)OC1c2c(ccc3ccc(=O)oc23)OC(C)(C)C1OC(=O)CC(C)C (centres undefined) 3.34%, Cn1c(=O)[nH]c2nnc(-c3ccc(Cl)c(Cl)c3)nc2c1=O 4.18%, CCCCC/C=C\C[C@H](O)/C=C/c1cccc(C[C@H](O)CCCCO)n1 4.29%, COc1ccc(OC)c(C(=O)c2coc3ccc(O)cc23)c1 -2.55%, CC1(C)C(=O)OC(/C=C\c2ccccc2)C(C)(C)C1=O (centres undefined) -4.36%, CC(C)CC(=O)NC(NC(=O)CC(C)C)c1cccc([N+](=O)[O-])c1 -2.91%, CC(C)C[C@H](NC(=O)[C@@H]1Cc2ccccc2CN1C(=O)OC(C)(C)C)C(=O)NCC1CCC(C(=O)O)CC1 (some centres undefined) 0.39%, c1ccc(Nc2ccccn2)nc1 -4.7%, O=C1c2cccc3cccc(c23)C(=O)N1c1ccccn1 -4.66%, CCOC(=O)C(Cc1cc(C(C)=O)ccc1OC(C)C)C(=O)OCC 2.78%, O=C(CCc1ccccc1)Nc1ccccc1C(F)(F)F -2.28%, CCOc1ccc(N2C(=O)CNC2=S)cc1 0.84%, CC[n+]1c(C)sc2cc(C)ccc21 0.78%, COc1ccc(N2C(=O)C3C(C2=O)C(C(=O)c2ccccc2)N2CCCC32)cc1 (centres undefined) 2.54%, CC(NC(=O)OCc1ccccc1)C(=O)N1CC(O)CC1C(=O)O (centres undefined) 6.64%, O=c1c(-c2ccccc2)c(O)c2cccc3c2n1CCC3 5.09%, CCOC(=O)C(NC(=O)CCC(=O)Nc1ccc(S(N)(=O)=O)cc1)C(O)c1ccccc1 (centres undefined) -0.41%, CC1(CC(=O)Nc2ccccc2)NC(=S)N(c2ccccc2)N1 (centres undefined) 0.19%, Cc1ccnc(NS(=O)(=O)c2ccc(N)cc2)n1 1.25%, CSCCC(NC(=O)/C(=C/c1ccc2c(c1)OCO2)NC(=O)c1cccc([N+](=O)[O-])c1)C(=O)O (centres undefined) -0.41%, COc1ccc(CNC(=O)c2c(O)c3cccc4c3n(c2=O)CCC4)cc1 4.58%, Cc1[nH]c2ccccc2c1C(=O)CN1CCCC1 -1.81%, CC(C)CC(NC(=O)C1CCCN1C(=O)OC(C)(C)C)C(=O)NCC(N)=O (stereo not drawn) (Boc-Pro-Leu-Gly-NH2; configuration not given here) 0.39%, Cn1c2c(c(=O)[nH]c1=O)C(c1ccc(O)cc1)C1=C(N2)c2ccccc2C1=O (centres undefined) 4.81%, CC(C)OC(=O)C1C(=O)CC(C)(O)C(C(=O)OC(C)C)C1c1cccc(O)c1 (centres undefined) 2.73%, CCNCCC(CCC(C)C)c1ccc2c(c1)OCO2 (centres undefined) 2.15%, CC(C)NC(=O)c1ccc(C(C)C)cc1 -2.74%, Cc1c(O)c(=O)ccn1C 4.09%, CCOc1cc2c3c(c1)C(C)=CC(C)(C)N3C(=O)C2=O -0.07%, CC(C)C(=O)Nc1c(O)c2ccccc2[nH]c1=O -3.74%, CC(=O)c1cc2c(cc1NC(=O)c1ccco1)OCCO2 -1.18%, COc1ccc(CCNC(=O)CC(c2ccccc2)c2cccc(C)c2O)cc1OC (centres undefined) 1.59%, COc1ccc(-c2noc(-c3ccccc3-c3ccccc3)n2)cc1 -3.61%, O=C(O)CCn1c(=S)n(CCC(=O)O)c2ccccc21 3.98%, CCn1c(O)c(/C=C2\C=Nc3ccccc32)sc1=O 6.23%
